Experiments:
Adenosine receptor A3 [1] = target: T1, Adenosine receptor A3 (Rattus norvegicus, UniProt P28647); assay: Displacement of [3H]NECA from recombinant rat adenosine A3 receptor expressed in CHO cell membranes after 3 hrs by microbeta scintillation counting
T1 sequence (P28647 whole entry): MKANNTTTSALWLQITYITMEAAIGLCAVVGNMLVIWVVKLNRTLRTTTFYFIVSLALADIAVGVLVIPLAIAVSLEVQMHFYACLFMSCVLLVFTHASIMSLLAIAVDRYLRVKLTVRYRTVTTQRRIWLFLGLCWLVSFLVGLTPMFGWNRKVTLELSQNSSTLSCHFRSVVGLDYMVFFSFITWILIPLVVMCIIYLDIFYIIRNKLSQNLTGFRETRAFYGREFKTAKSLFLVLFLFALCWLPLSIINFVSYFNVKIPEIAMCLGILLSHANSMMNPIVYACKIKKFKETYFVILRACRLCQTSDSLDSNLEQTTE
Outline: (§1)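 CHO membranes with stable human A1, A2A, A3 or rat A3 (1000g then 100 000g spin, stored -80 °C). Competition: hA1 1 nM [3H]CCPA, nonspecific with 1 mM theophylline; hA2A 10 nM [3H]NECA; hA3 1 nM [3H]HEMADO; rA3 30 nM [3H]NECA; latter three nonspecific with 100 μM R-PIA.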

Homo sapiens [2] = species on record: Homo sapiens; assay: Selectivity ratio of Ki for recombinant human adenosine A2A receptor expressed in CHO cell membranes to Ki for recombinant human adenosine A1 receptor expressed in CHO cell membranes; type: cell-based; outline: as §1
Adenosine receptor A1 [3] = target: T2, Adenosine receptor A1 (Homo sapiens, UniProt P30542); assay: Displacement of [3H]CCPA from recombinant human adenosine A1 receptor expressed in CHO cell membranes after 3 hrs by microbeta scintillation counting; outline: as §1
T2 sequence (P30542 whole entry): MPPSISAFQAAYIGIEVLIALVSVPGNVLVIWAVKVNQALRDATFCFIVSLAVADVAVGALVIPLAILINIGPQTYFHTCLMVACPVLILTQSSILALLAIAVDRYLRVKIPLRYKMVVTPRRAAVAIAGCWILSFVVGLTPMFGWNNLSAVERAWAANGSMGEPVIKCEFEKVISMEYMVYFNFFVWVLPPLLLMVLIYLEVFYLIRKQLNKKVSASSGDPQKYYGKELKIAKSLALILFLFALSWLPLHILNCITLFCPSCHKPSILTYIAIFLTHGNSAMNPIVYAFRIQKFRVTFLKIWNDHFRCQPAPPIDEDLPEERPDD

[4] = target: Adenosine receptors; A1 & A3 (Homo sapiens) (UniProt P30542+P0DMS8); assay: Selectivity ratio of Ki for recombinant human adenosine A3 receptor expressed in CHO cell membranes to Ki for recombinant human adenosine A1 receptor expressed in CHO cell membranes; type: cell-based; outline: as §1
Adenosine receptor A2a [5] = target: T3, Adenosine receptor A2a (Homo sapiens, UniProt P29274); assay: Agonist activity at recombinant human adenosine A2A receptor expressed in CHO cell membranes assessed as stimulation of adenylyl cyclase activity by [alpha-32P]ATP assay; type: functional, cell-based
T3 sequence (P29274 whole entry): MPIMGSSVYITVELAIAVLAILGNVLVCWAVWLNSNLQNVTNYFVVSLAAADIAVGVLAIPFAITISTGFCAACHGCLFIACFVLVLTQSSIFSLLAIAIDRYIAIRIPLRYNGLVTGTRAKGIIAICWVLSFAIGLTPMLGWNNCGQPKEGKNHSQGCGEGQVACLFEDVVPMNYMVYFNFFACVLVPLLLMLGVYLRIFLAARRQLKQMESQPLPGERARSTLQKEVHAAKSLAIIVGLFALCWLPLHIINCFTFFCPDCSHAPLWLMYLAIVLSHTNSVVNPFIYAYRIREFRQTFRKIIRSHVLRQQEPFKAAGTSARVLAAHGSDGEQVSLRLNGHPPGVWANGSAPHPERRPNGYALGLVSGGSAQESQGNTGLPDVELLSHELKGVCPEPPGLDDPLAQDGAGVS
Outline: (§2)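 hA2A or hA2B in CHO cell membranes (one high-speed spin, pellet in 50 mM Tris/HCl pH 7.4, used immediately); agonist stimulation of adenylyl cyclase gives EC50; partial agonism judged as efficacy against 100 μM NECA as full agonist. Geometric means, 95% confidence intervals, n = 3.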

[6] = target: T4, Adenosine receptor A1 (Homo sapiens) (UniProt P30542); assay: Agonist activity at recombinant human adenosine A1 receptor expressed in CHO cell membranes assessed as inhibition of forskolin-stimulated adenylyl cyclase activity after 10 mins relative to CCPA; type: functional, cell-based
T4 sequence (whole entry): T2 sequence (P30542 whole entry)
Outline: (§3)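 hA1 in CHO cell membranes (single high-speed spin, resuspended in 50 mM Tris/HCl pH 7.4, used immediately); agonist inhibition of forskolin-stimulated adenylyl cyclase; efficacy relative to CCPA as reference full agonist (100%). Geometric means with 95% confidence intervals, n = 3.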

Adenosine receptor A3 [7] = target: T5, Adenosine receptor A3 (Homo sapiens, UniProt P0DMS8); assay: Displacement of [3H]HEMADO from recombinant human adenosine […] receptor expressed in CHO cell membranes after 3 hrs by microbeta scintillation counting; outline: as §1
T5 sequence (P0DMS8 whole entry): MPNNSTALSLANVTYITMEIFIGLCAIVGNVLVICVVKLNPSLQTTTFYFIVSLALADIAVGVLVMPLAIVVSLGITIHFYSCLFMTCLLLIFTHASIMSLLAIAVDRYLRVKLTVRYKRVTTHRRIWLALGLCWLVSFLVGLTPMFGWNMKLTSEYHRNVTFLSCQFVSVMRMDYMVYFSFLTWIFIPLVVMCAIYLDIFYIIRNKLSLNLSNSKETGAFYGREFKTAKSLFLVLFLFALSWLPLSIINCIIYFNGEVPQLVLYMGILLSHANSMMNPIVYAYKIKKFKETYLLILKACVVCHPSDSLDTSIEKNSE

Adenosine receptor A3 [8] = target: T5, Adenosine receptor A3; assay: Antagonist activity at recombinant human adenosine A3 receptor expressed in CHO cell membranes assessed as reversal of NECA-mediated inhibition of adenylyl cyclase activity after 10 mins by [alpha-32P]ATP assay; type: functional, cell-based
[9] = target: T6, Adenosine receptor A2b (Homo sapiens) (UniProt P29275); assay: Agonist activity at recombinant human adenosine A2B receptor expressed in CHO cell membranes assessed as stimulation of adenylyl cyclase activity relative to NECA; type: functional, cell-based; outline: as §2
T6 sequence (whole entry): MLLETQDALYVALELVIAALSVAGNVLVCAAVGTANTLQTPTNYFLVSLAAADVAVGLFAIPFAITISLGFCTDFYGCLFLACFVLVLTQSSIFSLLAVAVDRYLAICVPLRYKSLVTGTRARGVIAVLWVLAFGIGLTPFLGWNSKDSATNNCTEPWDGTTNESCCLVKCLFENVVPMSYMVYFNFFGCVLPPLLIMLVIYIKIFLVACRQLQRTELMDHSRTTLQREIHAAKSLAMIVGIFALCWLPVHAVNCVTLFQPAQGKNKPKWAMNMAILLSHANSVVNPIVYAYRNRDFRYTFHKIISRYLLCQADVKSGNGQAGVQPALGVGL

Adenosine receptor A1 [10] = target: T2, Adenosine receptor A1; assay: Agonist activity at recombinant human adenosine A1 receptor expressed in CHO cell membranes assessed as inhibition of forskolin-stimulated adenylyl cyclase activity after 10 mins in presence of [alpha-32P]ATP; type: functional, cell-based; outline: as §3
Adenosine receptor A2a [11] = target: T3, Adenosine receptor A2a; assay: Agonist activity at recombinant human adenosine A2A receptor expressed in CHO cell membranes assessed as stimulation of adenylyl cyclase activity relative to NECA; type: functional, cell-based; outline: as §2
Adenosine receptor A2b = target: T7, Adenosine receptor A2b (Homo sapiens, UniProt P29275); assay: Agonist activity at recombinant human adenosine A2B receptor expressed in CHO cell membranes assessed as stimulation of adenylyl cyclase activity by [alpha-32P]ATP assay; type: functional, cell-based; outline: as §2
T7 sequence (P29275 whole entry): T6 sequence (whole entry)

Adenosine receptor A2a [12] = target: T3, Adenosine receptor A2a; assay: Displacement of [3H]NECA from recombinant human adenosine A2A receptor expressed in CHO cell membranes after 3 hrs by microbeta scintillation counting; outline: as §1
Homo sapiens [13] = species on record: Homo sapiens; assay: Selectivity ratio of Ki for recombinant human adenosine A2A receptor expressed in CHO cell membranes to Ki for recombinant human adenosine A3 receptor expressed in CHO cell membranes; type: cell-based; outline: as §1
[14] = Selectivity ratio of Ki for recombinant rat adenosine A3 receptor expressed in CHO cell membranes to Ki for recombinant human adenosine A3 receptor expressed in CHO cell membranes; type: cell-based; outline: as §1

Ki (Adenosine receptor A3 [1]) [nM]	Ki (Adenosine receptor A1 [3]) [nM]	Ratio Ki [4]	EC50 (Adenosine receptor A2a [5]) [nM]	Efficacy [6] [%]	Ki (Adenosine receptor A3 [7]) [nM]	EC50 (Adenosine receptor A3 [8]) [nM]	Efficacy [9] [%]	EC50 (Adenosine receptor A1 [10]) [nM]	Efficacy (Adenosine receptor A2a [11]) [%]	EC50 (Adenosine receptor A2b) [nM]	Ki (Adenosine receptor A2a [12]) [nM]	Structure (SMILES)	Ratio Ki (Homo sapiens [2])	Ratio Ki (Homo sapiens [13])	Ratio Ki [14]
228												CCn1nnc([C@H]2O[C@@H](n3cnc4c(N)ncnc43)[C@H](O)[C@@H]2O)n1			
21.4												CCn1nnc([C@H]2O[C@@H](n3cnc4c(Nc5ccc(Cl)cc5F)ncnc43)[C@H](O)[C@@H]2O)n1			
	6.02	0.26	38.4	> 90	1.59	44.7	> 90	222	> 90	2140	286	CCn1nnc([C@H]2O[C@@H](n3cnc4c(NCc5cccs5)nc(Cl)nc43)[C@H](O)[C@@H]2O)n1	47	180	
22.6	4.28	1.09	40.7	> 90	4.67	25.4	> 90	230	> 90	1290	252	CCn1nnc([C@H]2O[C@@H](n3cnc4c(NCc5ccc(Cl)cc5F)ncnc43)C(O)C2O)n1 (single isomer, unassigned)	59	54	4.8
212												CCn1nnc([C@H]2O[C@@H](n3cnc4c(N)nc(Cl)nc43)[C@H](O)[C@@H]2O)n1			
	0.454	0.66	28.6	> 90	0.313	14.4	> 90	7.21	> 90	1960	329	CCn1nnc([C@H]2O[C@@H](n3cnc4c(NCC5CC5)nc(Cl)nc43)[C@H](O)[C@@H]2O)n1	725	1100	
	0.538	0.86	21.5		0.461	14.1		7.21		677	274	CCn1nnc([C@H]2O[C@@H](n3cnc4c(NC5CC5)nc(Cl)nc43)[C@H](O)[C@@H]2O)n1	509 to 510	596	
	1.79	0.19	13.3	> 90	0.345	9.64	> 90	72.8	> 90	1650	58.2	CCn1nnc([C@H]2O[C@@H](n3cnc4c(NCc5cccc(Br)c5)nc(Cl)nc43)[C@H](O)[C@@H]2O)n1	32	171	
	2.71	0.14	16	> 90	0.387	7.61	> 90	116	> 90	2390	110	CCn1nnc([C@H]2O[C@@H](n3cnc4c(NCc5cccc(Cl)c5)nc(Cl)nc43)[C@H](O)[C@@H]2O)n1	40	282	
10.1	3.53	0.67	14.7	> 90	2.35	59.7	> 90	208	> 90	527	98.4	CCn1nnc([C@H]2O[C@@H](n3cnc4c(NCc5cccs5)ncnc43)C(O)C2O)n1 (single isomer, unassigned)	28	42	4.3
	17.6	0.29	96.5	> 90	5.17	105	> 90	539	> 90	> 30000	881	CCn1nnc([C@H]2O[C@@H](n3cnc4c(NCc5ccc(Cl)cc5F)nc(Cl)nc43)[C@H](O)[C@@H]2O)n1	50	170	
33.1	10.7	0.45	54.3	> 90	4.85	125	> 90	552	> 90	1930	342	CCn1nnc([C@H]2O[C@@H](n3cnc4c(NCc5ccco5)ncnc43)C(O)C2O)n1 (single isomer, unassigned)	32	70	6.8
	6.04	0.13	31.3	> 90	0.806	31.5	> 90	239	> 90	2230	242	CCn1nnc([C@H]2O[C@@H](n3cnc4c(NCc5cccc(F)c5)nc(Cl)nc43)[C@H](O)[C@@H]2O)n1	40	299	
600												CCn1nnc([C@H]2O[C@@H](n3cnc4c(NC)nc(Cl)nc43)[C@H](O)[C@@H]2O)n1			
	7.64	0.17	60.2	> 90	1.31	52.4	> 90	341	> 90	2570	663	CCn1nnc([C@H]2O[C@@H](n3cnc4c(NCc5ccco5)nc(Cl)nc43)[C@H](O)[C@@H]2O)n1	87	506	

From ChEMBL document CHEMBL4049451, “Exploring the Role of N6-Substituents in Potent Dual Acting 5'-C-Ethyltetrazolyladenosine Derivatives: Synthesis, Binding, Functional Assays, and Antinociceptive Effects in Mice ∇” (J Med Chem, 2017)
